Source: ChEMBL document CHEMBL3526065, “Metabolism of [6]-shogaol in mice and in cancer cells” (Drug Metab Dispos, 2012)

Columns and labels:
[1] = Antioxidant activity assessed as DPPH radical scavenging activity; type: physicochemical
[2] = Drug level in C57BL/6J mouse feces treated with [6]-shogaol at 200 mg/kg, po by HPLC-ECD analysis relative to control; type: ADME, organism-based; parameters: dose 200 mg/kg, route oral; details: in vivo
Summary of the method: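 Female C57BL/6J mice gavaged once with 200 mg/kg in corn oil, or corn oil alone (n = 5 each). 24-h feces collected in metabolic cages. Feces extracted by sonication 90 min in MeOH/H2O (50/50) + 0.1% acetic acid, centrifuged, diluted fivefold. Analysed by HPLC with electrochemical array detection (Gemini C18, phosphate/acetonitrile/THF gradient), compared against vehicle controls.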

[3] = Drug level in human HCT116 cells treated with 10 uM [6]-shogaol after 24 hrs by HPLC-ECD analysis; type: ADME, cell-based; details: hct-116, 24 h
Summary of the method: (§1)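 Cells (1.0 × 10⁶) attached 24 h in six-well plates, then exposed to 10 μM final in McCoy's 5A with 10% FBS. Extracted with equal volume acetonitrile, diluted 5-fold, analysed by HPLC with electrochemical detection.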

[4] = tested on: HT-29; test: Drug level in human HT-29 cells treated with 10 uM [6]-shogaol by HPLC-ECD analysis; type: ADME, cell-based; summary of the method: as §1
[5] = Drug level in human H1299 cells treated with 10 uM [6]-shogaol after 24 hrs by HPLC-ECD analysis; type: ADME, cell-based; details: nci-h1299, 24 h; summary of the method: as §1
[6] = Cytotoxicity against human HCT116 cells assessed as growth inhibition after 24 hrs by MTT assay; type: functional, cell-based; details: HCT-116, 24 h
Summary of the method: (§2)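 Cells seeded at 3000/well, attached 24 h at 37°C, then exposed to test agents (0–80 μM, 0.1% DMSO final) for 24 h in McCoy's 5A with 10% FBS. Medium replaced with 2.41 mM MTT for 3 h at 37°C; formazan dissolved in DMSO, absorbance 550 nm. Viability as percentage of DMSO control; mean ± S.D., n = 6.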

[7] = Cytotoxicity against human H1299 cells assessed as growth inhibition after 24 hrs by MTT assay; type: functional, cell-based; details: NCI-H1299, 24 h; summary of the method: as §2
[8] = tested on: HCT-116; test: Induction of apoptosis in human HCT116 cells assessed as apoptotic cells at 40 uM after 24 hrs by TUNEL assay; type: functional
Summary of the method: (§3)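 HCT-116 or H-1299 cells seeded at 1.0 × 10⁵/well, after 24 h exposed for 24 h to compound (10–80 μM) or DMSO control. Cells were proteinase K-pretreated, formaldehyde-fixed, and slide-mounted for peroxidase TUNEL staining. Ten fields per slide counted at 400×; brown-nucleus cells given as percentage of total cells; mean ± S.E., n = 10.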

[9] = tested on: NCI-H1299; test: Induction of apoptosis in human H1299 cells assessed as apoptotic cells at 40 uM after 24 hrs by TUNEL assay; type: functional; summary of the method: as §3
[10] = tested on: HCT-116; test: Induction of apoptosis in human HCT116 cells assessed as apoptotic cells at 80 uM after 24 hrs by TUNEL assay; type: functional; summary of the method: as §3
[11] = tested on: NCI-H1299; test: Induction of apoptosis in human H1299 cells assessed as apoptotic cells at 80 uM after 24 hrs by TUNEL assay; type: functional; summary of the method: as §3
[12] = Drug metabolism in human HCT116 cells assessed as retention time treated with 10 uM [6]-shogaol after 24 hrs by HPLC-ECD analysis; type: ADME, cell-based; details: hct-116, 24 h; summary of the method: as §1

CCCCCCC[C@H](O)CC(=O)CCc1ccc(O)c(OC)c1
IC50 [1]: 20 µM

CCCCCC(CC(=O)CCc1ccc(O)c(OC)c1)SCC(NC(C)=O)C(=O)O (stereo not drawn)
Drug excretion [2]: metabolite_detected

CCCCCCCC(=O)CCc1ccc(O)c(OC)c1
Drug excretion [2]: metabolite_detected | Drug metabolism [3]: metabolite_detected | Drug metabolism [4]: metabolite_detected | Drug metabolism [5]: metabolite_detected | IC50 [6]: 84 µM | IC50 [7]: 66.5 µM | Activity [8]: 12.9% | Activity [9]: 8.3% | Activity [10]: 21.1% | Activity [11]: 19.4%

CCCCCC(CC(=O)CCc1ccc(O)c(OC)c1)SC[C@H](NC(=O)CC[C@H](N)C(=O)O)C(=O)NCC(=O)O (stereo partly drawn)
Retention_time [12]: 14.5 min

CCCCCC(CC(O)CCc1ccc(O)c(OC)c1)SCC(NC(C)=O)C(=O)O (stereo not drawn)
Drug excretion [2]: metabolite_detected

CCCCCC(CC(O)CCc1ccc(O)c(OC)c1)SC (stereo not drawn)
Drug excretion [2]: metabolite_detected

CCCCCC(CC(=O)CCc1ccc(O)c(OC)c1)OC (stereo not drawn)
Drug excretion [2]: metabolite_detected

CCCCCC(CC(O)CCc1ccc(O)c(OC)c1)SCC(N)C(=O)O (stereo not drawn)
Drug excretion [2]: metabolite_detected

CCCCCC(CC(O)CCc1ccc(O)c(OC)c1)SCC(N)C(=O)NCC(=O)O (stereo not drawn)
Drug excretion [2]: metabolite_detected
